Here are results for 29 molecules from ChEMBL document CHEMBL4346656, “Synthesis of urea analogues bearing N-alkyl-N'-(thiophen-2-yl) scaffold and evaluation of their innate immune response to toll-like receptors” (Eur J Med Chem, 2019).

Holding throughout (type): cell-based
For series [1], the target named is T1, Toll-like receptor 2 (Homo sapiens, UniProt O60603). The series is described as follows: Agonist activity at human TLR2 expressed in HEK-Blue cells assessed as activation of SEAP incubated for 24 hrs by quanti-blue SEAP assay. Particulars: for pEC50: read-out: EC50. An outline of the steps: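 TLR2 agonism in HEK-Blue hTLR2 cells, 4 × 10⁴/well, pre-cultured 24 h in DMEM/10% FBS at 37 °C, then treated 24 h with compound in fresh DMEM (tested up to 200 μM). Supernatant SEAP was read with QUANTI-Blue at 37 °C for 0.5–1 h, A620. EC50 came from at least three independent repeats.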
T1 sequence (O60603 whole entry): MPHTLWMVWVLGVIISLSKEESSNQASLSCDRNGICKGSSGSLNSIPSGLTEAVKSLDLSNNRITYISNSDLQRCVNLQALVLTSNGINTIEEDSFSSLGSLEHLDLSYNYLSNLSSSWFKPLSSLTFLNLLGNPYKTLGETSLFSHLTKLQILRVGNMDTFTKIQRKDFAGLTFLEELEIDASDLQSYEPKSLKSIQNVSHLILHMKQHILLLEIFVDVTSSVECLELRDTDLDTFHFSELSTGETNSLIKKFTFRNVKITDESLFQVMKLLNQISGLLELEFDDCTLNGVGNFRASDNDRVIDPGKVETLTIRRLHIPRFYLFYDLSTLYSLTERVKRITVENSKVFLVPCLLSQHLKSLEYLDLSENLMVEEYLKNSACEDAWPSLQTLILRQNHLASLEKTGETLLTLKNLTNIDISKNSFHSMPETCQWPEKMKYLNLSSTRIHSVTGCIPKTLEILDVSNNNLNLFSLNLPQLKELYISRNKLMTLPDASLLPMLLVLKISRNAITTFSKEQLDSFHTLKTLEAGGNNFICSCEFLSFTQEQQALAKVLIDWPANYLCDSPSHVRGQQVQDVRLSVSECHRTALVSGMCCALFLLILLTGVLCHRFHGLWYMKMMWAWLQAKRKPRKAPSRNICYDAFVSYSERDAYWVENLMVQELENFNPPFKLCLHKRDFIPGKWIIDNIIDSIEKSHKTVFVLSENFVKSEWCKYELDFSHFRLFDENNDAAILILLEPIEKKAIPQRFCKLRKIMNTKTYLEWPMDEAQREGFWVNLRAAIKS

The target in another series is TLR2/TLR6 (Homo sapiens) (UniProt O60603+Q9Y2C9). The series is described as follows: Agonist activity at human TLR2/6 expressed in HEK-Blue cells assessed as activation of SEAP at 0.5 uM incubated for 24 hrs by quanti-blue SEAP assay in presence of Anti-hTLR6-IgG. An outline of the steps: (§1)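 HEK-Blue hTLR2 cells (endogenous TLR1 and TLR6) were seeded at 4 × 10⁴/well in DMEM with 10% FBS and grown 24 h at 37 °C. The medium was then replaced with DMEM holding 0.5 μM compound plus anti-hTLR1-IgG, anti-hTLR2-IgA or anti-hTLR6 antibody (0–10 μg/mL) for 24 h. Supernatant was mixed 1:1 with QUANTI-Blue for 0.5–1 h at 37 °C and A620 read.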

Series [2] has as its target T1, Toll-like receptor 2. The series is described as follows: Agonist activity at human TLR2 expressed in HEK-Blue cells assessed as increase in TLR2 expression at 0.1 uM incubated for 24 hrs by Western blot analysis relative to control. An outline of the steps:
(§2)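 Western blot: HEK-Blue hTLR2 cells, 1.5 × 10⁶/well, were grown 24 h, then treated in serum-free DMEM with compound (0–50 μM) for 24 h. Cells were lysed in RIPA/PMSF, equal lysate loaded, SDS-PAGE, nitrocellulose. Membranes were blocked with 5% milk, probed overnight at 4 °C with rabbit anti-TLR2 (1:2000), then HRP secondary, with GAPDH as loading control. Three independent experiments.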
For orientation: Immunoblotting shows a protein as a band on a membrane.

A short description of series [3]: Cytotoxicity against human HEK-Blue cells transfected with hTLR2 assessed as cell viability upto 100 uM incubated for 24 hrs by CCK8 assay. An outline of the steps: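 HEK-Blue hTLR2 cells, 4 × 10⁴/well, were pre-cultured 24 h in DMEM/10% FBS at 37 °C, then exposed to compound for 24 h at 37 °C. Half the medium was removed, CCK-8 added, and incubation run 1–4 h at 37 °C before reading A450. Mean ± SD of three independent experiments.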
For orientation: Tetrazolium assays rely on reduction of a dye to a coloured formazan, in cell work by metabolically active cells.

Series [4] deals with T2, Toll-like receptor 1/2 (Homo sapiens) (UniProt O60603+Q15399). The experiment in a line: Agonist activity at human TLR1/2 expressed in HEK-Blue cells assessed as activation of SEAP at 0.5 uM incubated for 24 hrs by quanti-blue SEAP assay in presence of Anti-hTLR1-IgG. An outline of the steps:
as §1

Series [5] deals with Toll-like receptor 4 (Homo sapiens) (UniProt O00206). The experiment in a line: Agonist activity at human TLR4 expressed in HEK-Blue cells assessed as activation of SEAP up to 100 uM incubated for 24 hrs by quanti-blue SEAP assay. The essentials: (§3)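 HEK-Blue hTLR3 or hTLR4 cells were seeded at 4 × 10⁴/well and pre-grown 24 h, then incubated 24 h with compound at 0–100 μM. […] SEAP in the supernatant was read by QUANTI-Blue at OD620.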
Toll-like receptor 4 (Homo sapiens), sequence (O00206 whole entry): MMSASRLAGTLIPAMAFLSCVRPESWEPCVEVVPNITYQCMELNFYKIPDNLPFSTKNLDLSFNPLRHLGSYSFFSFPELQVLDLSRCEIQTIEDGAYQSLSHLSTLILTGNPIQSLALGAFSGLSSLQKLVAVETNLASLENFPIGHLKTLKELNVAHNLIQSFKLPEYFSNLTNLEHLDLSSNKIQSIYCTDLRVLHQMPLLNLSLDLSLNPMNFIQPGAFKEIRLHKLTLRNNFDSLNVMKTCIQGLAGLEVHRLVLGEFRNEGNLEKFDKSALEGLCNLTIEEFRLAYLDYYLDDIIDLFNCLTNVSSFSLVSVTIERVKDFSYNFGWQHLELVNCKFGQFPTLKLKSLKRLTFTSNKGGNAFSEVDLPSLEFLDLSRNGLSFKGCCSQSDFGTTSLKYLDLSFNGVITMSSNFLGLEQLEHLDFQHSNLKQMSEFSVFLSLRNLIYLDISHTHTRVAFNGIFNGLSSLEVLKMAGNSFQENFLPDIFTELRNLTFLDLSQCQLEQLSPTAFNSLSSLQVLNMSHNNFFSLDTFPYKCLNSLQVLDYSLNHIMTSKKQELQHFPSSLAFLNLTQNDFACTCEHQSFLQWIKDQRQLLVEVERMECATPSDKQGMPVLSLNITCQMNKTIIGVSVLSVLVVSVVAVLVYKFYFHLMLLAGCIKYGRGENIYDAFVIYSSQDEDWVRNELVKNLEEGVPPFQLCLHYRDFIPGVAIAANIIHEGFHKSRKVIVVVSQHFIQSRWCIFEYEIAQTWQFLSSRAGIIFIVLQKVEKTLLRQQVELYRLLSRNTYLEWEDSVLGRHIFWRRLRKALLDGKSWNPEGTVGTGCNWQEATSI

Series [6] has the same target. The series is described as follows: Agonist activity at human TLR4 expressed in HEK-Blue cells assessed as activation of SEAP at 10 ug/ml incubated for 24 hrs by quanti-blue SEAP assay.
In series [7] the target is T1, Toll-like receptor 2. The series is described as follows: Agonist activity at human TLR2 expressed in HEK-Blue cells assessed as NF-kappaB activation at 10 uM incubated for 24 hrs in presence of NF-kappaB inhibitor, triptolide by quanti-blue SEAP assay. An outline of the steps:
(§4)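 HEK-Blue hTLR2 cells (human TLR2 plus NF-κB-driven SEAP reporter in HEK293) were seeded at 4 × 10⁴/well and pre-grown 24 h at 37 °C. They were then exposed 24 h to compound in DMEM, with or without triptolide. SEAP in the supernatant was read with QUANTI-Blue (1:1, 37 °C, 0.5–1 h) at A620. Mean ± SD of three independent experiments.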

Series [8] addresses T2, Toll-like receptor 1/2 (Homo sapiens). The experiment in a line: Agonist activity at human TLR1/2 expressed in HEK-Blue cells assessed as activation of SEAP at 0.5 uM incubated for 24 hrs by quanti-blue SEAP assay in presence of Anti-hTLR2-IgA. An outline of the steps: as §1
Series [9] has as its target T1, Toll-like receptor 2. The series is described as follows: Agonist activity at human TLR2 expressed in HEK-Blue cells assessed as increase in TLR2 expression at 10 uM incubated for 24 hrs by Western blot analysis relative to control. The essentials: as §2
The target of series [10] is T1, Toll-like receptor 2. The experiment in a line: Agonist activity at human TLR2 expressed in HEK-Blue cells assessed as NF-kappaB activation at 10 uM incubated for 24 hrs by quanti-blue SEAP assay. An outline of the steps: as §4
In series [11] the target is Toll-like receptor 3 (Homo sapiens) (UniProt O15455). The experiment in a line: Agonist activity at human TLR3 expressed in HEK-Blue cells assessed as activation of SEAP up to 100 uM incubated for 24 hrs by quanti-blue SEAP assay. The essentials:
as §3

Series [12] deals with T1, Toll-like receptor 2. The experiment in a line: Agonist activity at human TLR2 in PMA differentiated THP-1 cells assessed as TNF-alpha production incubated for 4 hrs by ELISA. An outline of the steps: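 THP-1 cells (2.5 × 10⁵/mL) were differentiated with 100 nM PMA in RPMI/10% FBS for 24 h at 37 °C, 5% CO₂. They were washed, rested 24 h in fresh medium, then treated 4 h with compound in serum-free RPMI. Supernatant TNF-α was measured by sandwich ELISA against recombinant standards, duplicate samples. Mean ± SD, three independent experiments.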
In general terms: ELISA stands for enzyme-linked immunosorbent assay.

pEC50: −log10 of the molar value. Active and inactive are the calls of the source. No cut-off for these calls is given here.

What is called pEC50 is the negative decadic logarithm of the EC50, by convention in mol/L.

Toll-like receptor 3 (Homo sapiens), sequence (O15455 whole entry): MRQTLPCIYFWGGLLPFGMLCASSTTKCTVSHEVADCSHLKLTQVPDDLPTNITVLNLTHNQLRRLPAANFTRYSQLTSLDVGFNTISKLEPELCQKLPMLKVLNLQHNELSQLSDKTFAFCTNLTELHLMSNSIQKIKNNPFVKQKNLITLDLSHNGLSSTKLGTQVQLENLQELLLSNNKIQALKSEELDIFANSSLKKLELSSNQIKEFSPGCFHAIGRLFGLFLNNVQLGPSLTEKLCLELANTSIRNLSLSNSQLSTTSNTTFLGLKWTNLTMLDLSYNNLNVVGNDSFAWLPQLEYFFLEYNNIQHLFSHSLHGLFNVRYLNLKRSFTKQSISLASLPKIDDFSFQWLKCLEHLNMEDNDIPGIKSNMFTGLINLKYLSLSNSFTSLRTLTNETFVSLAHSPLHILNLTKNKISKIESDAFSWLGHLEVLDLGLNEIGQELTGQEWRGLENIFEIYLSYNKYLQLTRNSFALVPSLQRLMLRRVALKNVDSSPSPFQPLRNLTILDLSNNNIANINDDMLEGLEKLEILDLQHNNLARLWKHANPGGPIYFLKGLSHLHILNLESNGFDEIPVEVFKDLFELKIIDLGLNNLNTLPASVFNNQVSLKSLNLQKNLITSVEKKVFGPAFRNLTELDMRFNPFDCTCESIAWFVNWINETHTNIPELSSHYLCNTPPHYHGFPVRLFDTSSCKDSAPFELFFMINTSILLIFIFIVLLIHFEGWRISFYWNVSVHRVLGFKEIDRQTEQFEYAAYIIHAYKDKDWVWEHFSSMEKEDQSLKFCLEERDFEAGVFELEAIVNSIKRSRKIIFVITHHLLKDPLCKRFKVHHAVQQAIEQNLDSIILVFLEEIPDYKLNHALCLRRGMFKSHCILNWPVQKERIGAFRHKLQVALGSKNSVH

For `CCOC(=O)c1c(NC(=S)N2CCN(C)CC2)sc2c1CCC2`, the pEC50 on Toll-like receptor 2 [1] is 5.46. Take `CCOC(=O)c1c(NC(=S)N2CCN(c3ccccc3)CC2)sc2c1CCC2`: the EC50 result on Toll-like receptor 2 [1] is reported as “Not Active”. Same read-out and setting: for `CN1CCN(C(=O)Nc2sc3c(c2C(=O)O)CCC3)CC1` the value was “Not Active”. As for `CCOC(=O)c1c(NC(=O)N2CCN(C)CC2)sc2c1CCC2`, the pEC50 on Toll-like receptor 2 [1] is 6.25. On to `CCOC(=O)c1c(NC(=O)N2CCN(CCO)CC2)sc2c1CCC2`, for which, on Toll-like receptor 2 [1], the EC50 result is reported as “Not Active”.

With `CCOC(=O)c1c(NC(=O)N2CCN(CC)CC2)sc2c1CCC2`, the pEC50 on Toll-like receptor 2 [1] was 5.07.

Regarding `CCOC(=O)c1c(NC(=S)N2CCN(C(C)=O)CC2)sc2c1CCC2`, on Toll-like receptor 2 [1], the EC50 entry was “Not Active”. As to `CCOC(=O)c1c(NC(=S)N2CCN(C)CC2)sc2c1CCCC2`, on Toll-like receptor 2 [1], the negative-log EC50 (pEC50) is 5.19. The same measure, in the same setting: for `CCOC(=O)c1c(NC(=O)N2CCN(C)CC2)sc2c1CCCC2` the value was 6.46. For the molecule `CCOC(=O)c1c(NC(=O)N2CCN(C(C)=O)CC2)sc2c1CCC2`, the EC50 result on Toll-like receptor 2 [1] is recorded as “Not Active”. Turning to `CC(C)OC(=O)c1c(NC(=O)N2CCN(C)CC2)sc2c1CCC2`, the pEC50 at Toll-like receptor 2 [1] is 5.34. Take `CCCCCC1CCc2c(sc(NC(=O)N3CCN(C)CC3)c2C(=O)OC)C1` (stereo unspecified): the EC50 result at Toll-like receptor 2 [1] is on record as “Not Active”. For `COC(=O)c1c(NC(=O)N2CCN(C)CC2)sc2c1CCCCC2`, the pEC50 at Toll-like receptor 2 [1] was 5.88.

As for `CC(=O)N1CCN(C(=S)Nc2sc3c(c2C(=O)OC(C)C)CCC3)CC1`, at Toll-like receptor 2 [1], the EC50 result is reported as “Not Active”. On the same count and under the same terms, for `CCOC(=O)c1c(NC(=O)N2CCOCC2)sc2c1CCC2` the value was “Not Active”. Regarding `CCCOC(=O)c1c(NC(=O)N2CCN(C)CC2)sc2c1CCC2`, the pEC50 on Toll-like receptor 2 [1] was 4.85. `CCOC(=O)c1c(NC(=O)N2CCCCC2)sc2c1CCC2`: the EC50 entry at Toll-like receptor 2 [1] is on record as “Not Active”. In the case of `COC(=O)c1c(NC(=O)N2CCN(C)CC2)sc2c1CCC(C)C2` (stereo unspecified), at Toll-like receptor 2 [1], the negative-log EC50 (pEC50) was 4.93. Same read-out and setting: for `CC(C)OC(=O)c1c(NC(=S)N2CCN(C)CC2)sc2c1CCC2` the value was 4.79; for `CC(C)OC(=O)c1c(NC(=S)N2CCN(C)CC2)sc2c1CCCC2`, 4.34. For the molecule `COC(=O)c1c(NC(=O)N2CCN(C)CC2)sc2c1CCCC2`, the outcome on TLR2/TLR6 (Homo sapiens) and on Toll-like receptor 2 [10] was Active. The fold change (FC) was more than 5 at Toll-like receptor 2 [2] and 8 at Toll-like receptor 2 [9]. Also, the negative logarithm of the EC50 (pEC50) on Toll-like receptor 2 [1] was 6.80. The values for the Activity result (in series [3]; at Toll-like receptor 2 [12]) were “Non-Toxic” and “Dose-dependent effect”, respectively. In addition, the outcome (in series [4]; in series [5]; in [6]; at Toll-like receptor 2 [7]; in series [8]; in series [11]) was inactive. Turning to `CCCOC(=O)c1c(NC(=S)N2CCN(C)CC2)sc2c1CCCC2`, the EC50 result at Toll-like receptor 2 [1] was “Not Active”. On the same count and under the same terms, for `CC(C)OC(=O)c1c(NC(=S)N2CCN(c3ccccc3)CC2)sc2c1CCC2` the value was “Not Active”; for `CC(C)OC(=O)c1c(NC(=S)N2CCNCC2)sc2c1CCC2`, “Not Active”. For the molecule `CC(C)OC(=O)c1c(NC(=S)N2CCN(C)CC2)sc2c1CCCCC2`, at Toll-like receptor 2 [1], the EC50 entry is given as “Not Active”.

Turning to `CCCOC(=O)c1c(NC(=O)N2CCN(C)CC2)sc2c1CCCC2`, the pEC50 at Toll-like receptor 2 [1] was 5.18. For the molecule `CCN1CCN(C(=O)Nc2sc3c(c2C(=O)OC(C)C)CCC3)CC1`, the EC50 entry on Toll-like receptor 2 [1] is reported as “Not Active”. Still for that read-out and setting: for `CC(C)OC(=O)c1c(NC(=O)N2CCN(c3ccccc3)CC2)sc2c1CCC2` the value was “Not Active”. In the case of `COC(=O)c1c(NC(=O)N2CCN(C)CC2)sc2c1CCC2`, the negative-log EC50 (pEC50) on Toll-like receptor 2 [1] was 6.35.
